Among the data in ChEMBL document CHEMBL3120097, “HCV NS5A replication complex inhibitors. Part 4. Optimization for genotype 1a replicon inhibitory activity” (J Med Chem, 2014) are CC50 and EC50 values, retold here.

The structures appear in SMILES notation.

Usually CC50 stands for the concentration at which the toxic effect on the cells reaches its halfway point. As a reminder, the EC50 is the concentration needed to bring the measured effect to its halfway point. Low values mean greater potency, high ones weaker potency.

A short description of data set [1]: Cytotoxicity against bovine MDBK cells after 3 days by CellTitre-Blue assay. The data set is classed as cell-based, Bos taurus. Particulars: cattle.
The test system of data set [2] is Bovine viral diarrhea virus 1. The data set can be described thus: Antiviral activity against BVDV infected in bovine MDBK cells after 72 hrs by luciferase reporter gene assay. The data set is classed as functional, organism-based. Conditions: Bovine viral diarrhea virus isolates and strains.
Data set [3] deals with Hepatitis C virus. The data set can be described thus: Antiviral activity against HCV genotype 1b infected in human HuH7 cells after 72 hrs by FRET assay. The data set is classed as functional, organism-based, Hepacivirus hominis. Particulars: Huh-7, 72 h. The procedure, abridged: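 Replicon cells seeded 10K/well, attached overnight; compounds added with 0.5% v/v DMSO vehicle controls, typically 72 h. Alamar blue read first, then cells PBS-rinsed and lysed with reagent holding 150 mM NaCl and 20 μM final EDANS/DABCYL NS3 protease peptide; kinetic fluorescence 340/490 nm. EC₅₀ = concentration halving background-subtracted FRET signal versus DMSO wells.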

In data set [4] the test system is Hepatitis C virus. The data set is described as follows: Antiviral activity against HCV genotype 1a H77c infected in human HuH7 cells after 5 days by ELISA. Conditions: Huh-7, 120 h. The data set is classed as functional, organism-based, Hepacivirus hominis. The procedure, abridged:
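Genotype 1a (H77c) replicon cells, 1.5 × 10⁴/well in DMEM + 10% FBS, attached overnight at 37 °C; serially diluted compounds (in FBS-free DMEM) added, 5 days at 37 °C. Cells dried overnight at 37 °C to fix, Triton-permeabilized, casein-blocked; NS5A antiserum then HRP secondary, chemiluminescent read. Inhibition relative to untreated wells; background set with 500 nM NS3 inhibitor.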
On the technique in general: In an ELISA, binding on a coated surface is turned into a signal by an enzyme label.

On to `Cc1cc2ccccc2c(C(=O)N2CCC[C@H]2C(=O)Nc2ccc(/C=C/c3ccc(NC(=O)[C@@H]4CCCN4C(=O)c4nc(C)cc5ccccc45)cc3)cc2)n1`, for which, in data set [1], the CC50 at 72 h was greater than 10000 nM. Besides, the EC50 is greater than 10000 nM in data set [2], 6 nM with Hepatitis C virus [3] and 329 nM in the data set with Hepatitis C virus [4].
`Cc1cccc2c(C(=O)N3CCC[C@H]3C(=O)Nc3ccc(/C=C/c4ccc(NC(=O)[C@@H]5CCCN5C(=O)c5nccc6c(C)cccc56)cc4)cc3)nccc12` gave a CC50 at 72 h in data set [1] greater than 10000 nM. Further, the EC50 in data set [2] was greater than 10000 nM; in the data set on Hepatitis C virus [3] it was less than 5 nM; in the data set on Hepatitis C virus [4], greater than 10000 nM.
`COc1cccc2c(C(=O)N3CCC[C@H]3C(=O)Nc3ccc(/C=C/c4ccc(NC(=O)[C@@H]5CCCN5C(=O)c5nccc6c(OC)cccc56)cc4)cc3)nccc12` returned a CC50 at 72 h in data set [1] greater than 10000 nM. The EC50 in data set [2] was greater than 10000 nM; with Hepatitis C virus [3], 215 nM; with Hepatitis C virus [4], 175 nM.
In data set [1], `O=C(Nc1ccc(/C=C/c2ccc(NC(=O)[C@@H]3CCCN3C(=O)c3cc(Cl)cc4ccccc34)cc2)cc1)[C@@H]1CCCN1C(=O)c1cc(Cl)cc2ccccc12` registered a CC50 at 72 h greater than 10000 nM. Moreover, the EC50 in data set [2] is greater than 10000 nM; in the data set with Hepatitis C virus [3], 240 nM; with Hepatitis C virus [4] it was greater than 10000 nM.
For `O=C(Nc1ccc(/C=C/c2ccc(NC(=O)[C@@H]3CCCN3C(=O)c3cccc4ccccc34)cc2)cc1)[C@@H]1CCCN1C(=O)c1cccc2ccccc12`, the CC50 at 72 h in data set [1] is greater than 10000 nM. Also, the values for the EC50 (in data set [2]; with Hepatitis C virus [3]; with Hepatitis C virus [4]) were greater than 5000 nM, 1600 nM and greater than 10000 nM, respectively.
The compound `C=Cc1cccnc1C(=O)N1CCC[C@H]1C(=O)Nc1ccc(/C=C/c2ccc(NC(=O)[C@@H]3CCCN3C(=O)c3ncccc3C=C)cc2)cc1` had a CC50 at 72 h in data set [1] greater than 10000 nM. Besides, the EC50 is greater than 5000 nM in data set [2], 320 nM in the data set on Hepatitis C virus [3] and 3500 nM in the data set on Hepatitis C virus [4].
As for `CCc1ccnc(C(=O)N2CCC[C@H]2C(=O)Nc2ccc(/C=C/c3ccc(NC(=O)[C@@H]4CCCN4C(=O)c4cc(CC)ccn4)cc3)cc2)c1`, the CC50 at 72 h in data set [1] is greater than 10000 nM. For the same compound, the concentration for a half-maximal effect (EC50) in data set [2] was greater than 5000 nM; in the data set on Hepatitis C virus [3], 390 nM; with Hepatitis C virus [4], 4100 nM.
As to `O=C(Nc1ccc(/C=C/c2ccc(NC(=O)[C@@H]3CCCN3C(=O)c3nc(F)cc4ccccc34)cc2)cc1)[C@@H]1CCCN1C(=O)c1nc(F)cc2ccccc12`, the CC50 at 72 h in data set [1] was greater than 10000 nM. Further, the EC50 in data set [2] was greater than 10000 nM; with Hepatitis C virus [3], 27 nM; in the data set on Hepatitis C virus [4] it was 70 nM.
In turn, `O=C(Nc1ccc(/C=C/c2ccc(NC(=O)[C@@H]3CCCN3C(=O)c3nc(Cl)cc4c(F)cccc34)cc2)cc1)[C@@H]1CCCN1C(=O)c1nc(Cl)cc2c(F)cccc12` had a CC50 at 72 h in data set [1] greater than 10000 nM. Also, the EC50 in data set [2] was greater than 10000 nM; in the data set with Hepatitis C virus [3], 18 nM; with Hepatitis C virus [4], 42 nM.
In turn, `O=C(Nc1ccc(/C=C/c2ccc(NC(=O)[C@@H]3CCCN3C(=O)c3nccc4c(F)cccc34)cc2)cc1)[C@@H]1CCCN1C(=O)c1nccc2c(F)cccc12` had a CC50 at 72 h in data set [1] greater than 10000 nM. The EC50 in data set [2] stood at 7900 nM; in the data set on Hepatitis C virus [3], 42 nM; in the data set with Hepatitis C virus [4], 236 nM.
Taken in the same sequence, the figures for `O=C(Nc1ccc(/C=C/c2ccc(NC(=O)[C@@H]3CCCN3C(=O)c3ncc(Cl)c4ccccc34)cc2)cc1)[C@@H]1CCCN1C(=O)c1ncc(Cl)c2ccccc12` were greater than 10000 nM, greater than 10000 nM, 69 nM and 282 nM.
The compound `CCc1ccccc1C(=O)N1CCC[C@H]1C(=O)Nc1ccc(/C=C/c2ccc(NC(=O)[C@@H]3CCCN3C(=O)c3ccccc3CC)cc2)cc1` came in with a CC50 at 72 h in data set [1] greater than 10000 nM. Further, in data set [2], the EC50 amounted to 4700 nM.
In turn, `O=C(Nc1ccc(/C=C/c2ccc(NC(=O)[C@@H]3CCCN3C(=O)c3ncnc4ccccc34)cc2)cc1)[C@@H]1CCCN1C(=O)c1ncnc2ccccc12` registered a CC50 at 72 h in data set [1] greater than 10000 nM. Besides, the results for the EC50 (in data set [2]; with Hepatitis C virus [3]; with Hepatitis C virus [4]) were greater than 5000 nM, 2300 nM and 910 nM, respectively.
The corresponding values for `O=C(Nc1ccc(/C=C/c2ccc(NC(=O)[C@@H]3CCCN3C(=O)c3cncc4ccccc34)cc2)cc1)[C@@H]1CCCN1C(=O)c1cncc2ccccc12` are greater than 10000 nM, 42 nM, 140 nM and 1400 nM.
Taken in the same sequence, the figures for `COc1cc2ccccc2c(C(=O)N2CCC[C@H]2C(=O)Nc2ccc(/C=C/c3ccc(NC(=O)[C@@H]4CCCN4C(=O)c4nc(OC)cc5ccccc45)cc3)cc2)n1` were greater than 10000 nM, greater than 10000 nM, 32 nM and greater than 10000 nM.
Taken in the same sequence, the figures for `O=C(Nc1ccc(/C=C/c2ccc(NC(=O)[C@@H]3CCCN3C(=O)c3nncc4ccccc34)cc2)cc1)[C@@H]1CCCN1C(=O)c1nncc2ccccc12` were greater than 10000 nM, greater than 5000 nM, 30 nM and 1000 nM.
`CCc1cccnc1C(=O)N1CCC[C@H]1C(=O)Nc1ccc(/C=C/c2ccc(NC(=O)[C@@H]3CCCN3C(=O)c3ncccc3CC)cc2)cc1` gave a CC50 at 72 h in data set [1] greater than 10000 nM. Moreover, the EC50 in data set [2] was 3100 nM; in the data set on Hepatitis C virus [3], 46 nM; in the data set with Hepatitis C virus [4], 720 nM.
Compound `O=C(Nc1ccc(/C=C/c2ccc(NC(=O)[C@@H]3CCCN3C(=O)c3ccc4ccccc4n3)cc2)cc1)[C@@H]1CCCN1C(=O)c1ccc2ccccc2n1` gave a half-maximal cytotoxic concentration (CC50) at 72 h in data set [1] greater than 10000 nM. Also, the EC50 in data set [2] was greater than 5000 nM; with Hepatitis C virus [3] it was 200 nM; with Hepatitis C virus [4], 590 nM.
The corresponding values for `COc1ccc2ccc(C(=O)N3CCC[C@H]3C(=O)Nc3ccc(/C=C/c4ccc(NC(=O)[C@@H]5CCCN5C(=O)c5ccc6ccc(OC)cc6n5)cc4)cc3)nc2c1` are greater than 10000 nM, greater than 10000 nM, 62 nM and 126 nM.
`O=C(Nc1ccc(/C=C/c2ccc(NC(=O)[C@@H]3CCCN3C(=O)c3nccc4cc(Cl)ccc34)cc2)cc1)[C@@H]1CCCN1C(=O)c1nccc2cc(Cl)ccc12`: the CC50 at 72 h in data set [1] was greater than 10000 nM. The EC50 in data set [2] amounted to 2100 nM; with Hepatitis C virus [3], 110 nM; in the data set on Hepatitis C virus [4], 761 nM.
The corresponding values for `O=C(Nc1ccc(/C=C/c2ccc(NC(=O)[C@@H]3CCCN3C(=O)c3nccc4c(Cl)cccc34)cc2)cc1)[C@@H]1CCCN1C(=O)c1nccc2c(Cl)cccc12` are greater than 10000 nM, greater than 10000 nM, 139 nM and 255 nM.
Regarding `O=C(Nc1ccc(/C=C/c2ccc(NC(=O)[C@@H]3CCCN3C(=O)c3ncccc3-c3ccccc3)cc2)cc1)[C@@H]1CCCN1C(=O)c1ncccc1-c1ccccc1`, the CC50 at 72 h in data set [1] is greater than 10000 nM. Further, the EC50 in data set [2] is greater than 5000 nM; in the data set with Hepatitis C virus [3], 820 nM; in the data set on Hepatitis C virus [4], 2200 nM.
In turn, `C=Cc1ccccc1C(=O)N1CCC[C@H]1C(=O)Nc1ccc(/C=C/c2ccc(NC(=O)[C@@H]3CCCN3C(=O)c3ccccc3C=C)cc2)cc1` displayed a CC50 at 72 h in data set [1] greater than 10000 nM. For the same compound, the EC50 in data set [2] is greater than 5000 nM; in the data set with Hepatitis C virus [3], 1200 nM; with Hepatitis C virus [4] it was 1100 nM.
`O=C(Nc1ccc(/C=C/c2ccc(NC(=O)[C@@H]3CCCN3C(=O)c3nccc4ccccc34)cc2)cc1)[C@@H]1CCCN1C(=O)c1nccc2ccccc12` came in with a half-maximal cytotoxic concentration (CC50) at 72 h in data set [1] greater than 10000 nM. Moreover, the EC50 was found to be 6400 nM in data set [2] and 390 nM with Hepatitis C virus [4].
